A selection: hits, their analogues and other compounds. The true share with any hit is near 2.9%.
DDE Tn6 FP inh: inhibitors of Tn6 peptide binding to fibrin DD(E), primary screen, biochemical, fluorescence polarization, human fibrin, Tn6 probe | Fibrinogen beta chain (Homo sapiens), P02675 | Fibrin DD(E) TRITC-Tn6 fluorescence polarization displacement | inhibition, % at 8.3 µM | 0.21% of 370,000 active;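 active = inhibition above a per-campaign cutoff: mean of compounds within control limits plus 3 SD, cut at about 15% in these data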;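 also: 0% = median of all compound wells on the plate and 100% = blocking peptide control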
CRFBP-R2 agonist: agonists of CRF-BP/CRF-R2 complex, primary screen, cell-based, HEK293, calcium dye fluorescence, uHTS. CRF-binding protein / CRF receptor 2 complex (human). calcium dye fluorescence (FLIPR); percent of saturating CRF peptide response. activation, % at 13.2 µM. 0.46% of 350,000 active;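 active = activation of at least 50%, plus an integration ratio under a set limit after plate pattern correction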;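 also: plate controls were neutral control wells without compound for no effect and CRF at EC100 for full effect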
proKLK7 act: proKLK7 zymogen activators, primary screen, biochemical, fluorescence intensity | Kallikrein-7 (Homo sapiens), P49862 | AID 652039, 2013 | purified proKLK7, EDANS-DABCYL substrate fluorescence; 100% is mature enzyme control, 0% vehicle | activation, % at 7 µM | 0.9% of 370,000 active;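 active = activation above the mean of all tested compounds plus 3 SD, computed per campaign excluding outliers beyond control limits, cut at about 13% in these data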
Target sequence (P49862 whole entry, looked up): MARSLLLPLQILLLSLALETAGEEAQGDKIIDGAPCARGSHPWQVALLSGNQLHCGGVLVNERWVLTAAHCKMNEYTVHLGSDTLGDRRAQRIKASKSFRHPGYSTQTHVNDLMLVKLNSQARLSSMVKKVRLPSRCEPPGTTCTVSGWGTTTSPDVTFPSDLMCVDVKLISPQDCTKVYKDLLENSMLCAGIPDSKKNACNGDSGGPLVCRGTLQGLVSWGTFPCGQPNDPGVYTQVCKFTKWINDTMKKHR
CendR NRP1 mod: modulators of CendR peptide binding to NRP-1, primary screen, biochemical, fluorescence polarization, uHTS. Neuropilin-1 (Homo sapiens), O14786. FAM-RPARPAR peptide binding to NRP-1. inhibition, % at 25 µM. 0.85% of 360,000 active. AID 602438, 2012;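 active = inhibition or corrected inhibition above about 18%, plus a signal ratio from 0.5 to 1.5, limit read from the data, passing the limit was not always enough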
DDE Tn7 FP inh: inhibitors of Tn7 peptide binding to fibrin DD(E), primary screen, biochemical, fluorescence polarization, human fibrin, Tn7 probe. AID 720508, 2013. FP displacement of FITC-Tn7 peptide from fibrin DD(E); 0% = median of compound wells per plate. Fibrinogen beta chain (Homo sapiens), P02675. inhibition, % at 8.3 µM. 0.13% of 370,000 active;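 active = inhibition above the mean of compounds falling within the control limits plus 3 SD of them, cut at about 14% in these data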;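 also: 0% = plate median of compound wells and 100% = 10 µM Aha-Tn7 peptide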
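Test system: human clot-derived fibrin DD(E) complex / Quantity: 2 µM final DD(E) protein / Incubation: 10 min plus 3 h, room temperature / Measured by: fluorescence polarization / Benchmarks: high control of 10 µM Aha-Tn7 peptide / Replicates: singlicate testing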
CRFBP-R2 block: antagonists of CRF-BP/CRF-R2 complex, primary screen, cell-based, HEK293, calcium dye fluorescence, uHTS; CRF-induced calcium fluorescence; inhibition, % at 11.8 µM; 0.59% of 350,000 active; AID 588475, 2011;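 active = inhibition of the ligand-induced calcium signal above about 50% at the single tested concentration, limit read from the data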
proKLK7 act conf: proKLK7 zymogen activators, confirmation, biochemical, fluorescence intensity, triplicate; shares compounds with proKLK7 act; purified proKLK7, EDANS-DABCYL substrate fluorescence; scaled: vehicle 0, mature enzyme 100; activation, % at 7 µM; 68% of 3,200 active; AID 686949, 2013;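 active = activation, as change over the incubation, above the mean of all tested compounds plus 3 SD, cut at about 13% in these data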
EDANS-DABCYL int: EDANS-DABCYL substrate optical interference, artefact control for kallikrein-7 zymogen activator project, biochemical, fluorescence intensity, high throughput; shares compounds with proKLK7 act; no enzyme, 4 h; solvent 0%, active enzyme control 100%; activation, % at 7 µM; 80% of 3,200 active;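 active = activation above the all-compound mean plus 3 SD, ignoring values outside control-based bounds, cut at about 4.8% in these data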;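 also: value is the 4 h activation minus the activation read at time zero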
* hit, by the source's call; . = no result given.

SMILES | DDE Tn6 FP inh | CRFBP-R2 agonist | proKLK7 act | CendR NRP1 mod | DDE Tn7 FP inh | CRFBP-R2 block | proKLK7 act conf | EDANS-DABCYL int
CCn1nc2cc(C(=O)NCCc3cccs3)ccc2c1OC | 3 | -1 | 18* | -4 | 3 | -4 | 8 | 3
c1ccc(-c2ccc(-c3ccccn3)s2)nc1 | 4 | 0 | 15* | -9 | 11 | -3 | -19 | -7
N=c1c(C(=O)NCc2ccc(F)cc2)cc2c(=O)n3ccccc3nc2n1CC1CCCO1 (stereo not drawn) | 6 | -2 | 21* | -38 | 1 | -10 | -59 | -54
CC(=O)Nc1cccc(-c2nc3ccc(NC(C)=O)cc3s2)c1 | 7 | 0 | 26* | -13 | 2 | -9 | 22* | 21*
COc1cc(OC)cc(C(=O)NCc2ccc3c(c2)cc(C)n3C)c1 | 2 | 1 | 0 | 23 | 0 | -1 | . | .
CCN(CC)CCCNC(=O)c1cc2cc(Cl)ccc2nc1N | 5 | . | 17* | . | -7 | . | 26* | 25*
CCCCCCCCN1CN2Cc3ccc(C)cc3C2CS1(=O)=O (stereo not drawn) | -2 | . | 0 | . | -6 | . | . | .
c1ccc(-c2cc(-c3nnc4sc(Cc5cccs5)nn34)[nH]n2)cc1 | -6 | . | 0 | . | 0 | . | . | .
CCN(CC)Cc1c(O)ccc2c(=O)c(-c3ccccc3Cl)coc12 | 7 | -2 | 40* | 0 | 3 | 0 | 67* | 62*
CCOC(=O)[C@]12CCCC=C1N(Cc1ccc(OC)cc1)C(=O)[C@@H]2CC(=O)NCc1cccc2ccccc12 | 3 | . | 0 | . | -3 | . | . | .
CCN(CC)CCCNC(=O)CSc1nc2cccnc2n1C | -3 | . | 0 | . | -2 | . | . | .
Cc1ccc(-c2cc(C(=O)O)c3cc(Br)ccc3n2)s1 | -1 | -2 | 14* | -9 | -10 | 13 | 22* | 26*
CN(C)C(=O)c1cccc(-c2cccc3nccn23)c1 | -8 | . | 2 | -5 | 0 | . | . | .
CCOc1c2ccc(C(=O)NCc3ccc(OC)cc3)cc2nn1CCOC | -3 | -2 | 13* | 1 | -8 | 7 | -4 | -5
Cc1nn2c3ccccc3n(CCN3CCCCC3)c2nc1=O | -3 | 0 | 55* | -4 | 1 | -2 | 8 | 12*
CCOC(=O)/C(=C(/C)N)C1CC(=O)NC1=O (stereo not drawn) | 0 | 4 | 33* | 1 | 5 | 10 | 37* | 37*
CC(c1ccc(NC(=O)OC(C)(C)C)cc1)c1cn(C)c2ccccc12 (stereo not drawn) | 6 | . | 0 | . | -6 | . | . | .
O=C1c2ccccc2NC(c2cccc(O)c2)N1NS(=O)(=O)c1ccccc1 (stereo not drawn) | 5 | 0 | 20* | 4 | 1 | -2 | 7 | 6.5*
COc1ccc(-c2c(NC(=O)C(C)C)n(C)c3ccccc3c2=O)cc1 | -3 | 6 | 16* | 0 | 13 | 30 | 18* | 20*
COC(=O)C1CN(Cc2cn(Cc3ccc(OC)cc3)nn2)CCS(=O)(=O)N1Cc1ccc(OC)cc1 (stereo not drawn) | -7 | . | 0 | . | -3 | . | . | .
Cc1cc(N2CCOCC2)nc(N2CCOCC2)c1C#N | 0 | -3 | 0 | 13 | -2 | 31 | . | .

Bioassay records deposited in PubChem by several laboratories.
